Experimental findings from ChEMBL document CHEMBL1147605, “Syntheses and biological evaluation of new fluoroquinolone antibacterials containing chiral oxiimino pyrrolidine” (Bioorg Med Chem Lett, 2004) are described below.

The term MIC denotes the least concentration at which growth counts as inhibited. A low value points to greater potency. Broadly, the IC50 is the midpoint of a concentration-inhibition curve. Read a low IC50 as greater potency in that assay. A word on the Tmax: it is the time at which the peak concentration occurs. The AUC is the area under the concentration-time curve, a measure of exposure. Usually half-life stands for how long it takes for the measured level to halve. For orientation: Cmax means the highest concentration seen after dosing.

Data set [1] deals with Staphylococcus aureus. The data set can be described thus: In vitro antibacterial activity against the Methicillin-Resistant Staphylococcus aureus (MRSA) 690 E. The data set is classed as functional. The essentials:
(§1)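 MICs by agar dilution following National Committee for Clinical Laboratory Standards recommendations; all strains obtained from Hoechst.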

The next data set has as its system HepG2. Put plainly: Cytotoxicity was determined for the compound in HepG2 cell line. The conditions noted are these: Homo sapiens. Type of data set: functional, cell-based.
In data set [2] the test system is Staphylococcus aureus. The data set can be described thus: In vitro antibacterial activity against the Staphylococcus aureus SG511. Type of data set: functional.
Another data set deals with Enterococcus sp. Put plainly: In vitro antibacterial activity against the Ofloxacin Resistant Enterococcus knothe 101. The data set is classed as functional. An outline of the steps: as §1
In the next data set the test system is V79-4. Put plainly: Cytotoxicity was determined for the compound in V79-4 cell line. The data set is classed as functional, cell-based. The following applies: Cricetulus griseus.
A short description of data set [3]: Time for maximum plasma concentration reached by compound was determined in rats at 50 mg/kg dose. Type of data set: ADME, organism-based. Further details: dose 50 mg/kg. The following applies: rat. The essentials: (§2)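 Pharmacokinetics were measured in SD rats given 50mg/kg, reporting Cmax, Tmax, T1/2 and AUC.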
The test system of data set [4] is Streptococcus pyogenes. Put plainly: In vitro antibacterial activity against the Streptococcus pyogenes 308A. Type of data set: functional.
For data set [5], the system named is Staphylococcus epidermidis. The data set can be described thus: In vitro antibacterial activity against the Ofloxacin Resistant Staphylococcus epidermidis 291. Type of data set: functional. An outline of the steps:
as §1

Data set [6] concerns Staphylococcus aureus. Put plainly: In vitro antibacterial activity against the Methicillin-Resistant Staphylococcus aureus (MRSA) 707 E. Type of data set: functional. The essentials:
as §1

Data set [7] relates to Staphylococcus aureus. The data set can be described thus: In vitro antibacterial activity against the Staphylococcus aureus 285. The data set is classed as functional.
The next data set deals with Klebsiella. Put plainly: In vitro antibacterial activity against the Ofloxacin Resistant Klebsiella species 30-92. Type of data set: functional. The essentials:
as §1

Data set [8] concerns Pseudomonas aeruginosa. The data set can be described thus: In vitro antibacterial activity against the Pseudomonas aeruginosa 1771M. The data set is classed as functional.
For data set [9], the system named is Staphylococcus aureus. The data set can be described thus: In vitro antibacterial activity against the Ofloxacin Resistant Staphylococcus aureus 303. Type of data set: functional. An outline of the steps:
as §1

Data set [10] has as its system Pseudomonas aeruginosa. The data set can be described thus: In vitro antibacterial activity against the Pseudomonas aeruginosa 1592E. The data set is classed as functional.
The subject of data set [11] is Staphylococcus epidermidis. The data set can be described thus: In vitro antibacterial activity against the Ofloxacin Resistant Staphylococcus epidermidis 319. The data set is classed as functional. The essentials: as §1
Data set [12] deals with Staphylococcus aureus. Put plainly: In vitro antibacterial activity against the Ofloxacin Resistant Staphylococcus aureus 179. Type of data set: functional. An outline of the steps: as §1
Data set [13] relates to Staphylococcus aureus. Put plainly: In vitro antibacterial activity against the Methicillin-Resistant Staphylococcus aureus (MRSA) 705 E. The data set is classed as functional. The essentials: as §1
Data set [14] is described as follows: Plasma concentration for the compound was determined in rats at 50 mg/kg dose. Also noted: dose 50 mg/kg. The following applies: rat. Type of data set: ADME, organism-based. The essentials: as §2
For data set [15], the system named is Staphylococcus aureus. Put plainly: In vitro antibacterial activity against the Ofloxacin Resistant Staphylococcus aureus 293. The data set is classed as functional. The essentials:
as §1

Data set [16] relates to Staphylococcus aureus. Put plainly: In vitro antibacterial activity against the Methicillin-Resistant Staphylococcus aureus (MRSA) 692 E. The data set is classed as functional. The essentials:
as §1

The subject of data set [17] is Staphylococcus aureus. The data set can be described thus: In vitro antibacterial activity against the Methicillin-Resistant Staphylococcus aureus (MRSA) 697 E. Type of data set: functional. An outline of the steps:
as §1

Data set [18] concerns Escherichia coli. Put plainly: In vitro antibacterial activity against the Escherichia coli DC 2. Type of data set: functional.
The subject of data set [19] is Streptococcus pyogenes. Put plainly: In vitro antibacterial activity against the Streptococcus pyogenes 77A. Type of data set: functional.
Data set [20] deals with Staphylococcus aureus. The data set can be described thus: In vitro antibacterial activity against the Methicillin-Resistant Staphylococcus aureus (MRSA) 701 E. Type of data set: functional. An outline of the steps: as §1
For data set [21], the system named is Escherichia coli. Put plainly: In vitro antibacterial activity against the Escherichia coli 078. Type of data set: functional.
Another data set relates to Enterobacter cloacae. The data set can be described thus: In vitro antibacterial activity against the Enterobacter cloacae 1321 E. The data set is classed as functional.
In the next data set the test system is Salmonella typhimurium. The data set can be described thus: In vitro antibacterial activity against the Salmonella Typhimurium. Type of data set: functional, Salmonella enterica subsp. enterica serovar Typhimurium. The conditions noted are these: Salmonella enterica.
Data set [22] relates to Pseudomonas aeruginosa. The data set can be described thus: In vitro antibacterial activity against the Ofloxacin Resistant Pseudomonas aeruginosa 279II. The data set is classed as functional. An outline of the steps:
as §1

Data set [23] in a line: Half-life period for the compound was determined in rats at 50 mg/kg dose. Type of data set: ADME, organism-based. The conditions noted are these: rat, in vivo. Further details: dose 50 mg/kg.
Data set [24] can be described thus: Maximum plasma concentration reached by compound was determined in rats at 50 mg/kg dose. Also noted: dose 50 mg/kg. Type of data set: ADME, organism-based. The following applies: rat. The essentials:
as §2

Values after ≈ are worked out from the molar mass of the structure shown. Bounds are passed on as bounds.

For the compound `O=C(O)c1cn(C2CC2)c2cc(N3CCNCC3)c(F)cc2c1=O` [CIPROFLOXACIN], the MIC in the data set on Staphylococcus aureus [1] amounted to 0.391 µg/mL (≈ 1.18 µM); against Staphylococcus aureus [2], 0.195 µg/mL (≈ 0.589 µM); with Enterococcus sp., 0.781 µg/mL (≈ 2.36 µM); with Streptococcus pyogenes [4] it was 3.12 µg/mL (≈ 9.43 µM); in data set [5] it was 50 µg/mL (≈ 151 µM); in the data set with Staphylococcus aureus [6], 0.195 µg/mL (≈ 0.589 µM). The MIC came to 0.781 µg/mL (≈ 2.36 µM) against Staphylococcus aureus [7]; 1.56 µg/mL (≈ 4.72 µM) against Klebsiella; 0.098 µg/mL (≈ 0.296 µM) with Pseudomonas aeruginosa [8]; 12.5 µg/mL (≈ 37.7 µM) against Staphylococcus aureus [9]; 0.195 µg/mL (≈ 0.589 µM) against Pseudomonas aeruginosa [10]; 100 µg/mL (≈ 302 µM) in [11]. Further, the MIC against Staphylococcus aureus [12] turned out to be 12.5 µg/mL (≈ 37.7 µM); in the data set on Staphylococcus aureus [13], 0.391 µg/mL (≈ 1.18 µM); against Staphylococcus aureus [15], 12.5 µg/mL (≈ 37.7 µM); with Staphylococcus aureus [16], 0.391 µg/mL (≈ 1.18 µM); with Staphylococcus aureus [17], 0.391 µg/mL (≈ 1.18 µM); against Escherichia coli [18] it was 0.098 µg/mL (≈ 0.296 µM). In addition, the MIC against Streptococcus pyogenes [19] and with Staphylococcus aureus [20] was 0.391 µg/mL (≈ 1.18 µM) each time. In addition, the IC50 with HepG2 came out at 37.5 µg/mL (≈ 113 µM); in the data set on V79-4, 58.5 µg/mL (≈ 177 µM). Besides, the Tmax in [3] is 0.5 h. The same compound showed an AUC in data set [14] of 12700 ng·h/mL.

With `CO/N=C1\CN(c2cc3c(cc2F)c(=O)c(C(=O)O)cn3C2CC2)CC1(C)CN.Cl` (stereo not given), the MIC against Staphylococcus aureus [2] amounted to 0.007 µg/mL; against Streptococcus pyogenes [4] it was 0.098 µg/mL; with Staphylococcus aureus [7], 0.013 µg/mL; against Pseudomonas aeruginosa [8], 0.391 µg/mL; against Escherichia coli [21] it was 0.013 µg/mL; against Enterobacter cloacae it was 0.013 µg/mL. Besides, the MIC in the data set on Salmonella typhimurium stood at 0.013 µg/mL; with Pseudomonas aeruginosa [10], 0.781 µg/mL; in the data set on Escherichia coli [18], 0.025 µg/mL; in the data set on Streptococcus pyogenes [19], 0.013 µg/mL.

For `CO/N=C1\CN(c2c(F)cc3c(=O)c(C(=O)O)cn(C4CC4)c3c2Cl)CC1(C)CN.Cl` (stereo not given), the MIC in the data set on Staphylococcus aureus [2] was found to be 0.007 µg/mL; in the data set on Streptococcus pyogenes [4] it was 0.195 µg/mL; with Staphylococcus aureus [7] it was 0.007 µg/mL; in the data set with Pseudomonas aeruginosa [8], 0.195 µg/mL; in the data set on Escherichia coli [21], 0.007 µg/mL; in the data set on Enterobacter cloacae it was 0.004 µg/mL. Moreover, the MIC is 0.025 µg/mL against Salmonella typhimurium, 0.781 µg/mL against Pseudomonas aeruginosa [10], 0.025 µg/mL in the data set with Escherichia coli [18] and 0.025 µg/mL in the data set with Streptococcus pyogenes [19].

For `N[C@@H]1[C@H]2CN(c3nc4c(cc3F)c(=O)c(C(=O)O)cn4-c3ccc(F)cc3F)C[C@@H]12` [TROVAFLOXACIN], the IC50 amounted to 11.2 µg/mL (≈ 26.8 µM) in the data set on HepG2 and 3.77 µg/mL (≈ 9.05 µM) in the data set on V79-4.

In the case of `CO/N=C1\CN(c2c(F)c(N)c3c(=O)c(C(=O)O)cn(C4CC4)c3c2F)C[C@]1(C)CN.Cl`, the MIC in the data set with Staphylococcus aureus [1] is below 0.002 µg/mL; with Pseudomonas aeruginosa [22] it was 3.12 µg/mL; in the data set with Staphylococcus aureus [2], below 0.002 µg/mL; in the data set on Enterococcus sp. it was 0.013 µg/mL; against Streptococcus pyogenes [4], 0.004 µg/mL; in data set [5], 0.049 µg/mL. Also, the MIC in the data set on Staphylococcus aureus [6] was below 0.002 µg/mL; in the data set on Klebsiella it was 0.781 µg/mL; against Pseudomonas aeruginosa [8] it was 0.195 µg/mL; in the data set with Staphylococcus aureus [9], 0.013 µg/mL; against Escherichia coli [21], below 0.002 µg/mL; in the data set with Enterobacter cloacae, below 0.002 µg/mL. For the same compound, the MIC with Salmonella typhimurium was below 0.002 µg/mL; in the data set on Pseudomonas aeruginosa [10], 0.391 µg/mL; in data set [11] it was 0.025 µg/mL; in the data set on Staphylococcus aureus [12], 0.013 µg/mL; with Staphylococcus aureus [13] it was below 0.002 µg/mL; in the data set on Staphylococcus aureus [15], 0.013 µg/mL. The MIC against Staphylococcus aureus [16], in the data set with Staphylococcus aureus [17], against Escherichia coli [18], against Streptococcus pyogenes [19] and in the data set on Staphylococcus aureus [20] was below 0.002 µg/mL each time. Moreover, the IC50 with HepG2 was found to be 11.6 µg/mL; in the data set on V79-4, 0.21 µg/mL. In [23], the half-life is 6.94 h. In addition, the Tmax in data set [3] is 1 h. This compound yielded an AUC in [14] of 68800 ng·h/mL. The compound also came in with a Cmax in data set [24] of 6670 ng/mL.

As to `CC1(CN)CN(c2nc3c(cc2F)c(=O)c(C(=O)O)cn3C2CC2)C/C1=N/OCc1ccccc1.Cl` (stereo not given), the minimum inhibitory concentration (MIC) is below 0.002 µg/mL with Staphylococcus aureus [2]; 0.195 µg/mL with Streptococcus pyogenes [4]; below 0.002 µg/mL in the data set on Staphylococcus aureus [7]; 1.56 µg/mL in the data set on Pseudomonas aeruginosa [8]; 0.049 µg/mL against Escherichia coli [21]; 0.049 µg/mL in the data set on Enterobacter cloacae. Besides, the MIC in the data set with Salmonella typhimurium turned out to be 0.098 µg/mL; in the data set with Pseudomonas aeruginosa [10], 6.25 µg/mL; with Escherichia coli [18] it was 0.098 µg/mL; in the data set with Streptococcus pyogenes [19] it was 0.025 µg/mL.
